Laboratory results taken from article PMC3377097 (EMBO Molecular Medicine, 2011).

How the values were obtained:
murine isoQC = murine isoQC (Mus musculus, UniProt Q8BH73); assay: isoQC inhibition, Ki-values at pH 8; type: biochemical
murine QC = murine QC (Mus musculus, UniProt Q9CYK2); assay: QC inhibition, Ki-values at pH 8; type: biochemical
[1] = system: models of Alzheimer's disease; settings: high doses for up to 6 months ref Schilling et al, 2008; cited from earlier work
human isoQC = human isoQC (Homo sapiens, UniProt Q9NXS2); assay: isoQC inhibition, Ki-values at pH 8; type: biochemical
Sequence of human isoQC (Q9NXS2 whole entry): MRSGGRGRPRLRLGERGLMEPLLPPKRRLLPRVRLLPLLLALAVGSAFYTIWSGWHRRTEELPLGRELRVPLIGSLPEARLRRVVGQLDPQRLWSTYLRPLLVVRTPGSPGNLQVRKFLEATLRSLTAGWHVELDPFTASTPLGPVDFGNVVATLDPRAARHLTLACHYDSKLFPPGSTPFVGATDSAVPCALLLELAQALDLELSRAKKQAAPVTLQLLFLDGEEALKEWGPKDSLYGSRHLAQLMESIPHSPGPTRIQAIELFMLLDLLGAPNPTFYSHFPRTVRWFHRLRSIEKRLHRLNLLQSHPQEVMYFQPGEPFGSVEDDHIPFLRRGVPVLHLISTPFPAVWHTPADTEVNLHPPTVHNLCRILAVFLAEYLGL

C57BL/6J mice = assay: Thioglycollate-induced peritonitis; type: in vivo; settings: oral gavage; for level of ICAM1 and CCR2: cells of the peritoneal lavage
ApoE3*Leiden mice = assay: Cuff-induced accelerated atherosclerosis; type: in vivo
[2] = system: LPS-stimulated primary murine glia cells; assay: total-CCL2 and pE1-CCL2 ELISA of LPS-stimulated primary glia cells; type: cell-based; settings: varying doses
[3] = system: LPS-stimulated primary glia cells; assay: CCL2 gene expression; type: cell-based, murine; settings: doses of 0.625 and 2.5 µM
In short: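 Primary glia came from newborn C57BL/6J pups at postnatal day 1. Brains were triturated, strained at 100 and 40 µm, and 6 × 10^5 cells were seeded on poly-L-lysine in DMEM/F12 with 5% FBS and 0.05% gentamicin at 37°C and 5% CO2. Medium was renewed at day 7, and cells (about 85% astrocytes, 15% microglia) were used 12 days after seeding. After LPS stimulation, RNA went to random-primed cDNA and SYBR Green qPCR (comparative quantitation), n = 3–4, ANOVA/Tukey.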

[4] = system: human primary macrophages; assay: pE1-CCL2 secreted from LPS-stimulated primary macrophages; type: cell-based
In short: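 Human PBMCs were separated on an LSM 1077 density gradient and grown overnight at 37°C and 5% CO2. Adherent monocytes/macrophages were detached with accutase, plated at 1 × 10^5 cells/well and stimulated with 1 µg/ml LPS (E. coli O55:B5) for 24 h. Medium pE1-CCL2 was measured by sandwich ELISA: capture with 25 ng/well goat anti-hMCP-1 (overnight, 4°C), samples 2 h at room temperature, TMB read at 450 nm minus 550 nm.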

[5] = system: murine primary macrophages; assay: pE1-CCL2 secreted from LPS-stimulated primary macrophages; type: cell-based
In short: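 Blood was drawn by cardiac puncture into heparin from isoflurane-anaesthetised (2%) mice. PBMCs were separated on an LSM 1077 gradient, grown overnight, and adherent cells were detached with accutase and plated at 1 × 10^5 cells/well. Cells were stimulated with 1 µg/ml LPS (E. coli O55:B5) for 24 h. Medium pE1-CCL2 was measured by ELISA with 50 ng/well rabbit anti-mJE capture (coated 4–7 days, 4°C), read at 450 nm minus 550 nm.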

[6] = system: LPS-stimulated THP-1 cells; assay: CCL2 expression in LPS-stimulated THP-1 cells; type: cell-based, human; settings: increasing concentrations
THP-1 cells = assay: TransWell chemotaxis assay; type: cell-based, human; settings: THP-1 monocytes, 2 h migration
In short: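 THP-1 cells were grown in RPMI with 10% FBS and 50 µg/ml gentamicin at 37°C and 5% CO2, with mycoplasma checks. Cells at 1 × 10^6 per 100 µl RPMI1640 went into the upper chamber of 5 µm-pore TransWells, with chemoattractant below and serum-free RPMI as negative control. After 2 h at 37°C, 70 mM EDTA released bound cells (15 min, 37°C). Migrated cells were counted by cell counter or by FACS against 5000 Trucount beads.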

human recombinant DP4 = human recombinant DP4 (Homo sapiens, UniProt P27487); assay: Degradation of MCPs by DP4; type: biochemical; settings: for N-terminal truncation by recombinant human DP4: 10 µg/ml in 25 mM Tris/HCl pH 7.6; for truncation by DP4: mature state bearing a pE-residue
Sequence of human recombinant DP4 (P27487 whole entry, the tested form may be a part): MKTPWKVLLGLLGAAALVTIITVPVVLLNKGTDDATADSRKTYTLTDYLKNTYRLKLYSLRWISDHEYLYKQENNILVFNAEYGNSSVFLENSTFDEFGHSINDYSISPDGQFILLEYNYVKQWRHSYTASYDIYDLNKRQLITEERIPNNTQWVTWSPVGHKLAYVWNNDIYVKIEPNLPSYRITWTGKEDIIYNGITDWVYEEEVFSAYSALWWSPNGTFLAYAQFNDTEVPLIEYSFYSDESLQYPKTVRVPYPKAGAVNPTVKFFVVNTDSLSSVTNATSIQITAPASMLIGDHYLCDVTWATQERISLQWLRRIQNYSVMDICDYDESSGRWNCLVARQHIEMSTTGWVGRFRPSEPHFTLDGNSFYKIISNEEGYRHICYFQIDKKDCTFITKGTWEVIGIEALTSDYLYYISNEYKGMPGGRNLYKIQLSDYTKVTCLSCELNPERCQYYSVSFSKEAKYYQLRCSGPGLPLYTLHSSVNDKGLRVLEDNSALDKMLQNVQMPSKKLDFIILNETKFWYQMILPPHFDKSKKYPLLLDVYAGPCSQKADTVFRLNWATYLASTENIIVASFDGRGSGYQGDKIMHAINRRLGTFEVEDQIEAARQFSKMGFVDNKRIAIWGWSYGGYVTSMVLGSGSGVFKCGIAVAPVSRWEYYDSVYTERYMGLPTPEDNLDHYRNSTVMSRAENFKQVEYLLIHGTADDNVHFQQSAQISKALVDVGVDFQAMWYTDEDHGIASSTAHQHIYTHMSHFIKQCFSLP
In short: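 Recombinant CCL2, CCL7, CCL8 and CCL13 (Gln- and pGlu-forms) were either pre-incubated with recombinant human QC (0.6 µg/ml) for 2 h at 30°C and then incubated with recombinant human DP4, or incubated with DP4 alone. Truncation products were read by linear-mode MALDI-TOF-MS in positive ion mode over 2000–20,000 amu, summing at least 6 × 100 laser pulses.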

[7] = Degradation of CCL2 in human plasma; type: in vitro ADME; settings: incubation with human plasma
In short: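 CCL2(Q1-76) was incubated with human plasma, either directly or after pre-incubation with recombinant human QC. N-terminal cleavage products were read by linear-mode MALDI-TOF-MS in positive ion mode over 2000–20,000 amu, calibrated with insulin and myoglobin. Each spectrum sums at least 6 × 100 laser pulses.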

CCR2 = CCR2 (Homo sapiens, UniProt P41597); assay: CCR2 receptor internalization assay; type: cell-based; settings: human THP-1 monocytes, 45 min at 37°C, FACS
Sequence of CCR2 (P41597 whole entry): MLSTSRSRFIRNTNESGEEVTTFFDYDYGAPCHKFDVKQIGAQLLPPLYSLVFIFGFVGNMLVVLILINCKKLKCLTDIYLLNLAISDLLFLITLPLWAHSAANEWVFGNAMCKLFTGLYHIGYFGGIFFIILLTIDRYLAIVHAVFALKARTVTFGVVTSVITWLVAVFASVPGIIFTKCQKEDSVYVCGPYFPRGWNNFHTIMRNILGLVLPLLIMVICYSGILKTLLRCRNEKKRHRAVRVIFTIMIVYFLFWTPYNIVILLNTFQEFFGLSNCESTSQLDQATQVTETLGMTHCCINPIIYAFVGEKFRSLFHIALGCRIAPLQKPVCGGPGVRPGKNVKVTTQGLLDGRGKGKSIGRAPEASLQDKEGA
In short: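 THP-1 cells were maintained in RPMI with 10% FBS and 50 µg/ml gentamicin at 37°C, 5% CO2, and checked for mycoplasma. 6 × 10^5 cells were exposed in serum-free RPMI 1640 to N-terminal CCL2 variant ligands, then harvested into cold PBS. They were Fc-blocked for 10 min at 4°C and stained 30 min at 4°C with PE anti-CCR2 or IgG2B isotype control. After a PBS wash, they were analysed by flow cytometry.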

[8] = 2 days after surgery, drinking water 2.4 mg/ml

Sequence of murine QC (Q9CYK2 36-362): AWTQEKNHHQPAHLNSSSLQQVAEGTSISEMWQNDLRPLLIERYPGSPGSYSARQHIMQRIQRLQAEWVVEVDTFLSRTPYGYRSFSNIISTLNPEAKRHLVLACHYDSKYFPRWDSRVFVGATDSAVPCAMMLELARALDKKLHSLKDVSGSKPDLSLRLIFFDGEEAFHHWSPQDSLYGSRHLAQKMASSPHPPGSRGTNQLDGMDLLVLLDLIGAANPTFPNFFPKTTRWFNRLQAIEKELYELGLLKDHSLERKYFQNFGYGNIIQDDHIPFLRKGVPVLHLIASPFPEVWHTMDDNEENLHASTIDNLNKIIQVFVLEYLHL
Sequence of murine isoQC (Q8BH73 whole entry): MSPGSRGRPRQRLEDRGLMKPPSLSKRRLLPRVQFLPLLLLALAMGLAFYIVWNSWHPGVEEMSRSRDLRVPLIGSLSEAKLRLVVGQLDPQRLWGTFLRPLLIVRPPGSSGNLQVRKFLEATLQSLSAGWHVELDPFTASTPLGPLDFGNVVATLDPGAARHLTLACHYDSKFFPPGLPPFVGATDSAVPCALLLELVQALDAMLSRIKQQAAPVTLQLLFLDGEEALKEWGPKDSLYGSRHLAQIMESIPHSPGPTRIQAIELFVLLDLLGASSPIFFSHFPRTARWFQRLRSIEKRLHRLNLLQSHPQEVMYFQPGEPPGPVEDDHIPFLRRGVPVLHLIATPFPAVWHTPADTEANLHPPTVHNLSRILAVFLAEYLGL

In the case of `COc1ccc(NC(=S)NCCCn2ccnc2)cc1OC` [PQ50, 1-(3-(1H-Imidazol-1-yl)propyl)-3-(3,4-dimethoxyphenyl)thiourea], the Ki (murine isoQC) is given as 246 nM, the Ki (murine QC) is given as 170 nM and the toxicity [1] is given as “without overt signs of toxicity”. For the same molecule, the Ki (human isoQC) was 236 nM, the “gene expression of CCL2, CCL7, IL-6 and TNF-alpha in cells of the peritoneal lavage” value (C57BL/6J mice) was “without changing” and the “number of monocytes after stimulation with thioglycollate” value (C57BL/6J mice) was “reduced the number of monocytes”. For the same molecule, the “level of ICAM1 and CCR2” value (C57BL/6J mice) was “unchanged”, the “area of the media” value (ApoE3*Leiden mice; 2 weeks after surgery) was “reduced” and the “total area within the outer diameter of the vessel segment, area of the interna, number of foam cells” value (ApoE3*Leiden mice; 2 weeks after surgery) was “did not affect”. For the same molecule, the CCL2-immunopositive area (ApoE3*Leiden mice; 2 weeks after surgery, treated vs untreated) was “did not differ”, the “reduction of monocytes at the cuffed vessel segments” value (ApoE3*Leiden mice; [8]) was 67% and the “reduction of total adhering cells at the cuffed vessel segments” value (ApoE3*Leiden mice; [8]) was 45%.

In the case of `CCCOc1ccc(C2C(=O)NC(=O)N2c2ccc3[nH]cnc3c2)cc1` (centres unmarked) [PQ529, 1-(1H-benzo[d]imidazol-5-yl) -5-(4-propoxyphenyl) imidazolidine-2,4-dione], the “concentration of pE^1-CCL2” value [2] is reported as “decreased the concentration of pE^1-CCL2 dose-dependently”, the “CCL2 mRNA” value [3] is reported as “slight but significant increase” and the “pE^1-CCL2 secreted” value [4] is reported as “reduced”. For the same molecule, the “gene expression of CCL2, CCL7, IL-6 and TNF-alpha in cells of the peritoneal lavage” value (C57BL/6J mice) was “without changing”, the “number of monocytes after stimulation with thioglycollate” value (C57BL/6J mice) was “reduced the number of monocytes” and the “level of ICAM1 and CCR2” value (C57BL/6J mice) was “unchanged”. The “pE^1-CCL2 secreted” value [5] was “reduced” and the CCL2 expression [6] was “did not show an effect”.

In the case of “CCL2(D^3-76): DP4-cleavage product of CCL2”, the “monocyte attraction (chemotaxis)” value (THP-1 cells) is reported as “shift to higher concentrations needed to elicit chemotaxis”.

With “CCL2(Q^1-76): recombinant human CCL2 possessing an N-terminal glutaminyl residue (immature form)” the “N-terminal truncation by recombinant human DP4” value (human recombinant DP4) was “susceptible to cleavage”.

In the case of “CCL2(pE^1-76): mature human CCL2 with N-terminal pyroglutamate residue”, the “N-terminal degradation in human plasma” value [7] is reported as “completely resistant to cleavage”, the “monocyte attraction (chemotaxis)” value (THP-1 cells) is reported as “highest efficacy” and the “N-terminal truncation by recombinant human DP4” value (human recombinant DP4) is reported as “prevented N-terminal truncation”. The CCR2 internalization (CCR2) was “most potent”.

For “CCL7: recombinant human CCL7, MCP family member”, the “truncation by DP4” value (human recombinant DP4) was “protected against truncation”.

For “CCL13: recombinant human CCL13, MCP family member”, the “truncation by DP4” value (human recombinant DP4) was “protected against truncation”.

B1: CCL8: recombinant human CCL8 (MCP-2) (protein, UniProt P80075 24-99, looked up)
C-C motif chemokine 8: QPDSVSIPITCCFNVINRKIPIQRLESYTRITNIQCPKEAVIFKTKRGKEVCADPKERWVRDSMKHLDQIFQNLKP
For B1, the “truncation by DP4” value (human recombinant DP4) was “protected against truncation”.
